Screens: PubChem, Broad Institute
In the library only some 1.4% were active in any assay of this set; here they are far more common.
CDK5 inh: inhibitors of human CDK5/p35 kinase, primary screen, biochemical, single concentration | 0.01% of 330,000 active | Recombinant CDK5/p35, ADP-Glo luminescence, 60 min | inhibition, % at 10 µM;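 active = highest replicate inhibition of at least 50% and at least 75% of replicates reaching 50%; inconclusive = only one of the two criteria met; inactive = both criteria failed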
GSK3B inh: human GSK3beta kinase inhibitors, primary screen, biochemical, cell-free homogeneous, HTS; Glycogen synthase kinase-3 beta (Homo sapiens), P49841; GST-GSK3beta kinase, ADP-Glo luminescence, 60 min; active compounds read low; activity score (negative = inhibition), % at 10 µM; 0.038% of 300,000 active;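 active = more than half of replicate wells score below -50%, meaning over 50% inhibition versus plate controls; inconclusive = some replicates but at most half score below -50%; inactive = no replicate scores below -50%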
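Assay system: GST-fused GSK3beta enzyme, cell-free / Medium: Tris pH 7.5 buffer with MgCl2, DTT, BSA, heparin / Also added: peptide substrate plus 25 µM ATP (final) / Compound: 10 µM single point / Timing: kinase reaction with compound 60 min at room temperature / Detection: ADP-Glo luminescence / Benchmarks: DMSO neutral wells and GW8510 at 20 µM as positive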
GSIS activator: GLuc luminescence reporter in INS-1E cells, primary screen for activators of glucose-dependent secretion of insulin. INS-1E GLuc reporter insulin secretion, 2-3 h. activation, % at 16.6 µM. 0.61% of 370,000 active;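 active = lowest replicate activation of at least 40%, so every replicate reaches that level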
STK33 kinase inh: inhibitors of purified STK33 kinase, primary screen, biochemical, ADP-Glo luminescence, homogeneous, cell-free; Serine/threonine-protein kinase 33 (Homo sapiens), Q9BYT3; MBP phosphorylation; inhibition, % at 10 µM; 0.073% of 320,000 active; AID 2661, 2010;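 active = inhibition at or above 25%, using the most active replicate where run in duplicate; inactive = inhibition below 25%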
Target sequence (Q9BYT3 whole entry, looked up): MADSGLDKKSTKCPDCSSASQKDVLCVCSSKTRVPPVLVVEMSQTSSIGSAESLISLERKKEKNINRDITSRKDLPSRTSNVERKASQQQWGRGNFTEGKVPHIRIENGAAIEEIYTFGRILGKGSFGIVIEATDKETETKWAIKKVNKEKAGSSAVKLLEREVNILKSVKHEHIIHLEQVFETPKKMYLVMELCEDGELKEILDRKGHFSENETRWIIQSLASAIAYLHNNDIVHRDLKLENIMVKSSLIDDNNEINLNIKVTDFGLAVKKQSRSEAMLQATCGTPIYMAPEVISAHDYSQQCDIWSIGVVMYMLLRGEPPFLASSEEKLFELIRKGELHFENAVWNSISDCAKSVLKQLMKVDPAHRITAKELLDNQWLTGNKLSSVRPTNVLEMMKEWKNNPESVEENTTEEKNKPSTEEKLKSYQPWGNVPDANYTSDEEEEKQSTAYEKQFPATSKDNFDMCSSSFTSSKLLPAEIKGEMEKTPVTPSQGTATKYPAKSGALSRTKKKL
Env fusion inh: inhibitors of HIV-1 Env-driven cell-cell fusion, primary screen, HeLa-JRFL effector, CEM21 target cells, luciferase | inhibition, % at 12.3 µM | 1.1% of 360,000 active | AID 651610, 2012;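 active = mean replicate inhibition score of at least 50 and every replicate individually at or above 50; inconclusive = only one of the two criteria met; inactive = mean below 50 and not all replicates reaching 50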
GSK3A inh: blockers of GSK3A enzyme activity – biochemical, luminescence, cell-free homogeneous, HTS, primary screen. Glycogen synthase kinase-3 alpha (Homo sapiens), P49840. AID 2650, 2010. GSK-3 alpha kinase, ADP-Glo luminescence, 60 min. 0.1% of 320,000 active. inhibition, % at 10 µM;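 active = more than half of replicates show inhibition above 20%; inconclusive = some but at most half of replicates above 20% inhibition; inactive = no replicate shows inhibition above 20%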;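 also: GST-tagged GSK-3 alpha with peptide substrate and 25 µM ATP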
Large screens that a line does not name were inactive; ! = not active in a repeat; [ ] = remark or other dose.

COC(=O)[C@H](Cc1ccccc1)N(Cc1ccccc1)S(=O)(=O)N(Cc1ccccc1)[C@@H](Cc1ccccc1)C(=O)OC	Env fusion inh 80 (no result: GSK3B inh)
CNC[C@H]1Oc2ccc(NC(=O)Nc3ccc(C(F)(F)F)cc3)cc2CC(=O)N([C@H](C)CO)C[C@H]1C	none (no result: CDK5 inh, GSK3B inh, STK33 kinase inh, GSK3A inh)
C[C@H]1CCCCO[C@H](CN(C)Cc2ccc(Cl)c(Cl)c2)[C@@H](C)CN([C@@H](C)CO)C(=O)c2cc(N(C)C)ccc2O1	none (no result: CDK5 inh, GSK3B inh, GSIS activator, STK33 kinase inh, GSK3A inh)
O=C(NC(=O)c1ccccc1)Nc1ccccn1	Env fusion inh 68
CCN(C1CCCCC1)S(=O)(=O)c1ccc(S(=O)(=O)NCc2ccncc2)cc1	Env fusion inh 81
CCOC(=O)N1CCN(S(=O)(=O)c2ccc(C(=O)NNc3nc4c(C)cccc4s3)cc2)CC1	Env fusion inh 60.2 (no result: GSIS activator)
COc1ccc(NC(=O)Nc2ccc3c(c2)C(=O)N([C@H](C)CO)C[C@H](C)[C@H](CN(C)CC2CC2)OCCCC[C@H](C)O3)cc1	Env fusion inh 64[16.7 µM] (no result: CDK5 inh, GSK3B inh, STK33 kinase inh, GSK3A inh)
C[C@H]1CN([C@@H](C)CO)C(=O)c2cc(C#CC3CCCCC3)cnc2O[C@H]1CN(C)C(=O)c1ccncc1	none (no result: CDK5 inh, GSK3B inh, STK33 kinase inh, GSK3A inh)
CCOC(=O)c1sc(NC(C)=O)nc1-c1ccccc1	GSIS activator 43 (no result: Env fusion inh)
COc1ccc(-c2[nH]ncc2-c2ccc(Cl)cc2)c(O)c1	none (no result: GSIS activator, Env fusion inh)
COC(=O)[C@@H](CC(C)C)NS(=O)(=O)N(Cc1ccccc1)[C@@H](CC(C)C)C(=O)OC	Env fusion inh 55 (no result: GSK3B inh)
c1ccc(-c2csc3ncnc(NCCN4CCOCC4)c23)cc1	Env fusion inh 78.4
CCCN(C)C[C@H]1Oc2cc(C#Cc3ccccc3)ccc2S(=O)(=O)N([C@H](C)CO)C[C@H]1C	none (no result: CDK5 inh, GSK3B inh, STK33 kinase inh, GSK3A inh)
CCC/C=C/c1ccc(CN2C(C(C)C)C(=O)N(Cc3cn(CC4CCCCC4)nn3)CCS2(=O)=O)cc1 (configuration not stated)	Env fusion inh 68 (no result: CDK5 inh, GSK3B inh, STK33 kinase inh, GSK3A inh)
Cc1cc(NO)c(C(C)C)cc1N=O	Env fusion inh 66.5 (no result: GSIS activator)
Cc1ccccc1-c1cc(C(=O)Nc2sc(C(=O)OC(C)C)c(C)c2C#N)c2ccccc2n1	Env fusion inh 63 (no result: GSIS activator)
O=C(N[C@@H]1CC[C@H](CCNC(=O)C2CCOCC2)O[C@@H]1CO)c1ccccn1	none (no result: CDK5 inh, GSK3B inh, STK33 kinase inh, GSK3A inh)
C[C@@H]1CN([C@@H](C)CO)C(=O)c2cccc(NC(=O)C3CCCCC3)c2O[C@@H]1CN(C)Cc1ccccc1	none (no result: CDK5 inh, GSK3B inh, STK33 kinase inh, Env fusion inh, GSK3A inh)
CCCn1c(=S)[nH]c2cc(C(=O)N3CCN(C(=O)OCC)CC3)ccc2c1=O	none
Fc1cccc(CN2C[C@@H]3N[C@H](C2)C3c2ccc(-c3ccccc3)cc2)c1 (some centres not stated)	none (no result: CDK5 inh, GSK3B inh, STK33 kinase inh, Env fusion inh, GSK3A inh)
CCCNC(=O)N1CC(=O)N2[C@H](C1)[C@H](c1ccc(-c3cccc(C)c3)cc1)[C@@H]2CO	none (no result: CDK5 inh, GSK3B inh, STK33 kinase inh, Env fusion inh, GSK3A inh)
CCCNC(=O)C[C@H]1CC[C@@H]2[C@@H](COc3ccc(NC(=O)NCCC)cc3C(=O)N2C)O1	none (no result: CDK5 inh, GSK3B inh, STK33 kinase inh, Env fusion inh, GSK3A inh)
COc1ccc(F)cc1CSc1nnnn1-c1ccc(O)cc1	none
Cc1ccc(C(=O)N2CCN3C(=O)c4ccccc4C23c2ccccc2)cc1 (configuration not stated)	GSIS activator 41.7
Cc1ccc2c(c1)N(Cc1ccccc1)C(=O)C(C)S2 (configuration not stated)	none (no result: CDK5 inh, GSK3B inh, STK33 kinase inh, GSK3A inh)
C[C@H]1CN([C@@H](C)CO)C(=O)c2cc(NC(=O)c3ccncc3)ccc2O[C@H]1CN(C)S(=O)(=O)c1cccs1	none (no result: CDK5 inh, GSK3B inh, STK33 kinase inh, Env fusion inh, GSK3A inh)
CS(=O)(=O)N1CCCCC1c1cc(C(=O)Nc2cccc(C#N)c2)no1 (configuration not stated)	GSIS activator 41 (no result: CDK5 inh, GSK3B inh, STK33 kinase inh, GSK3A inh)
CCN1CCN(c2c(C=O)c(Cl)nc3ccc(OC)cc23)CC1	GSK3B inh -55, GSK3A inh 82
Cc1ccc(-c2csc3ncnc(NCCN4CCOCC4)c23)cc1	Env fusion inh inconclusive (no result: GSIS activator)
CC(C)(C)c1ccc(C(=O)N2CCCCCC2=O)cc1	Env fusion inh 91 (no result: GSIS activator)
O=[N+]([O-])c1cc(C(F)(F)F)cc([N+](=O)[O-])c1NCCNC(=S)Nc1ccc(Cl)c(Cl)c1	Env fusion inh 56.9
O=C(C(=O)N1CCN(S(=O)(=O)c2ccc(C(F)(F)F)cc2)CC1)c1cccc(C(F)(F)F)c1	none (no result: CDK5 inh, GSK3B inh, STK33 kinase inh, GSK3A inh)
CC1CCC(C(C)C)C(OC(=O)Cn2c(-c3ccc(Br)cc3)[n+](C)c3ccccc32)C1 (configuration not stated)	GSIS activator 275, Env fusion inh 58!
O=C(Nc1ccncc1)Nc1ccccn1	GSK3B inh -62, GSK3A inh 72 (no result: Env fusion inh)
C[C@H](CO)N1C[C@H](C)[C@@H](CN(C)Cc2ccc(Oc3ccccc3)cc2)Oc2c(NS(=O)(=O)c3cccs3)cccc2C1=O	none (no result: CDK5 inh, GSK3B inh, STK33 kinase inh, Env fusion inh, GSK3A inh)
CCOC(=O)c1c(C)n(C)c2ccc(OCC(O)CN3CCN(C)CC3)cc12 (configuration not stated)	none
Cc1nnc(SCC(=O)Nc2nsc(-c3ccccc3)n2)s1	Env fusion inh 57
COc1ccc(S(=O)(=O)Nc2cccc3c2O[C@@H](CN(C)Cc2ccc(-c4ccccc4)cc2)[C@@H](C)CN([C@H](C)CO)C3=O)cc1	none (no result: CDK5 inh, GSK3B inh, STK33 kinase inh, GSK3A inh)
Cc1ccc(NC(=O)c2cc(C)nc3ccccc23)cc1	none
Cc1cccc(NC(=O)c2ccc(S(=O)(=O)N3CC(C)OC(C)C3)cc2)n1 (configuration not stated)	Env fusion inh 56
COc1cccc(-c2ccc3n(c2=O)C[C@@H]2[C@@H](CO)[C@H](C(=O)NCC4CC4)N(C(C)=O)[C@H]32)c1	none (no result: CDK5 inh, GSK3B inh, STK33 kinase inh, Env fusion inh, GSK3A inh)
COc1cc(CN2CC3(CCN(S(=O)(=O)c4cccc(F)c4)CC3)c3c([nH]c4cc(OC)ccc34)[C@@H]2CO)cc(OC)c1	none (no result: CDK5 inh, GSK3B inh, STK33 kinase inh, Env fusion inh, GSK3A inh)
Fc1ccc(CCN2CCN=C2Nc2ccccc2)cc1	none (no result: GSK3B inh, GSIS activator)
C[C@H]1CN([C@@H](C)CO)C(=O)Cc2cc(NC(=O)Nc3cccc4ccccc34)ccc2O[C@H]1CN(C)S(=O)(=O)c1ccc(Cl)cc1	Env fusion inh 62.2[16.7 µM] (no result: CDK5 inh, GSK3B inh, STK33 kinase inh, GSK3A inh)
CCOc1ccc2nc(NCCNC(=O)Nc3ccccc3)c(C#N)cc2c1	GSIS activator 200
C=CCN([C@@H](CC(C)C)C(=O)OC)S(=O)(=O)N(CC=C)[C@@H](CC(C)C)C(=O)OC	Env fusion inh 81 (no result: GSK3B inh)
